In ChEMBL document CHEMBL1154907, “Synthesis and preclinical evaluations of 2-(2-fluorophenyl)-6,7-methylenedioxyquinolin-4-one monosodium phosphate (CHM-1-P-Na) as a potent antitumor agent” (J Med Chem, 2010):
Activity calls are given as the source filed them. The rule behind the calls is not given here.

How the values were obtained:
[1] = Growth inhibition of human HBC4 cells by SRB assay; format: functional
Summary of the method: (§1)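 Human cancer cell panel; five concentrations from 10^-4 to 10^-8 M; growth measured by sulforhodamine B colorimetric method; GI50, TGI and LC50 derived from computer-analysed dose-response curves.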

[2] = test system: SF-268; test: Growth inhibition of human SF268 cells by SRB assay; format: functional
Summary of the method: (§2)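 Cancer cell panel; growth measured by sulforhodamine B colorimetric method across five concentrations from 10^-4 to 10^-8 M; GI50, TGI and LC50 derived from computer-analysed dose-response curves.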

[3] = test system: SNB-78; test: Growth inhibition of human SNB78 cells by SRB assay; format: functional; summary of the method: as §2
[4] = test system: KM12; test: Growth inhibition of human KM12 cells by SRB assay; format: functional; summary of the method: as §1
[5] = test system: HT-29; test: Growth inhibition of human HT-29 cells by SRB assay; format: functional; summary of the method: as §1
[6] = test system: HCT-15; test: Growth inhibition of human HCT15 cells by SRB assay; format: functional; summary of the method: as §1
[7] = test system: HCT-116; test: Growth inhibition of human HCT116 cells by SRB assay; format: functional; summary of the method: as §1
[8] = test system: NCI-H226; test: Growth inhibition of human NCI-H226 cells by SRB assay; format: functional; summary of the method: as §1
[9] = test system: NCI-H522; test: Growth inhibition of human NCI-H522 cells by SRB assay; format: functional; summary of the method: as §1
[10] = test system: NCI-H460; test: Growth inhibition of human NCI-H460 cells by SRB assay; format: functional; summary of the method: as §1
[11] = test system: A549; test: Growth inhibition of human A549 cells by SRB assay; format: functional; summary of the method: as §1
[12] = Growth inhibition of human DMS144 cells by SRB assay; format: functional; summary of the method: as §1
[13] = test system: OVCAR-3; test: Growth inhibition of human OVCAR-3 cells by SRB assay; format: functional; summary of the method: as §1
[14] = test system: OVCAR-8; test: Growth inhibition of human OVCAR8 cells by SRB assay; format: functional; summary of the method: as §1
[15] = test system: ACHN; test: Growth inhibition of human ACHN cells by SRB assay; format: functional; summary of the method: as §1
[16] = Growth inhibition of human MKN1 cells by SRB assay; format: functional, MKN-1; summary of the method: as §1
[17] = test system: MKN-7; test: Growth inhibition of human MKN7 cells by SRB assay; format: functional; summary of the method: as §1
[18] = test system: MKN-28; test: Growth inhibition of human MKN28 cells by SRB assay; format: functional; summary of the method: as §1
[19] = test system: MKN-45; test: Growth inhibition of human MKN45 cells by SRB assay; format: functional; summary of the method: as §1
[20] = test system: MKN-74; test: Growth inhibition of human MKN74 cells by SRB assay; format: functional; summary of the method: as §1
[21] = test system: DU-145; test: Growth inhibition of human DU145 cells by SRB assay; format: functional; summary of the method: as §1
[22] = Tmax in CD1 mouse at 10 mg/kg, ip; format: ADME, organism-based; design: dose 10 mg/kg, route intraperitoneal; settings: in vivo
Summary of the method: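 Male CD-1 (Crl.) mice, 22-24 g, single 10 mg/kg ip bolus of parent drug in cremophor/DMSO/saline (20/5/75, v/v; 2 mg/mL, 5 mL/kg). Blood sampled at 0, 5, 15, 30 min, 1, 1.5, 2, 4, 6, 9, 24, 27 h, three mice per time point. Plasma extracted with acetonitrile, analysed by LC-MS/MS. Parameters calculated from mean plasma concentrations.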

[23] = target: Cathepsin D (Homo sapiens) (UniProt P07339); test: Inhibition of human cathepsin D at 10 uM by enzyme assay
Cathepsin D (Homo sapiens), sequence (P07339 65-162 limits assumed): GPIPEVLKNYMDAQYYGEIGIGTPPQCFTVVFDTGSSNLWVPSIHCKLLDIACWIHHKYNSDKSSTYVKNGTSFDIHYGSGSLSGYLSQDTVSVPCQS
Cathepsin D (Homo sapiens), sequence (P07339 169-412 limits assumed): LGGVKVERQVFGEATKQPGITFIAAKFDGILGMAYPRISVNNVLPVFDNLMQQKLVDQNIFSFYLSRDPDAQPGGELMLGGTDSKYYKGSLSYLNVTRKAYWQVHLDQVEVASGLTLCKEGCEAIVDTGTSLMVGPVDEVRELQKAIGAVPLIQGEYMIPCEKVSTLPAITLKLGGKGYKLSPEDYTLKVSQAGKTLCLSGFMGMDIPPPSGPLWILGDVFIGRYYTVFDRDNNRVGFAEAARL
Summary of the method: (§3)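 Commercial spectrum screen of enzyme assays under standard protocols; percent inhibition tested at 10 μM; IC50 determined for targets showing significant inhibition at that concentration; SEM given where multiple independent determinations.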

[24] = target: Cathepsin E (Homo sapiens) (UniProt P14091); test: Inhibition of human cathepsin E at 10 uM by enzyme assay; summary of the method: as §3
Cathepsin E (Homo sapiens), sequence (P14091 whole entry): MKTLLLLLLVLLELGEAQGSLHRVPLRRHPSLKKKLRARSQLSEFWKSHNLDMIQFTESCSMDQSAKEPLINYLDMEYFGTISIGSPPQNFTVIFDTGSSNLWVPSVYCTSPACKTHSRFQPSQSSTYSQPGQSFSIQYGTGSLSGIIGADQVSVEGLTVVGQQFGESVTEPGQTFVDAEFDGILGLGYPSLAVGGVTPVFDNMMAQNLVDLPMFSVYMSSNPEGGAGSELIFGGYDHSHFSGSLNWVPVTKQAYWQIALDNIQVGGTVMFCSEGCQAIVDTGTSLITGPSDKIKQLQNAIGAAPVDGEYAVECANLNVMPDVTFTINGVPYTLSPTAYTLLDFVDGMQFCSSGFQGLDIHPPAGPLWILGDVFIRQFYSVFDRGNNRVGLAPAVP

[25] = test system: SK-OV-3; test: Cell cycle arrest in human SKOV3 cells assessed as increase in accumulation at G2/M phase at 10 uM after 36 hrs by propidium iodide-based flow cytometry; format: functional
Summary of the method: (§4)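 SKOV-3 cells (DMEM/F-12, 10% fetal calf serum) treated with 10 μM for 6, 12, 24, 36 or 48 h; trypsinized, PBS-washed, fixed in 70% ice-cold ethanol overnight at -20 °C, RNase A treated, propidium iodide stained; DNA content by flow cytometry, phase percentages and hypodiploid fraction scored.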

[26] = test system: SK-OV-3; test: Cell cycle arrest in human SKOV3 cells assessed as decrease in accumulation at G0/G1 phase at 10 uM after 36 hrs by propidium iodide-based flow cytometry; format: functional; summary of the method: as §4
[27] = test system: SK-OV-3; test: Cell cycle arrest in human SKOV3 cells assessed as accumulation of cells with G2/M DNA at 10 uM after 36 hrs by propidium iodide-based flow cytometry; format: functional; summary of the method: as §4
[28] = test system: SK-OV-3; test: Cell cycle arrest in human SKOV3 cells assessed as increase in accumulation of hypodiploid cells at 10 uM after 48 hrs by propidium iodide-based flow cytometry; format: functional; summary of the method: as §4
[29] = test system: SK-OV-3; test: Induction of mitotic arrest in human SKOV3 cells assessed as increase in […] upregulation at 10 uM after 24 hrs by SDS-PAGE; format: functional, cell-based
Summary of the method: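 SKOV-3 cells treated with vehicle (DMSO) or 10 μM for indicated times, or indicated doses for 24 h; whole-cell lysates resolved by SDS-PAGE, blotted and probed with anti-BubR1 mouse mAb; ECL detection.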

[30] = test system: OVCAR-3; test: Antitumor activity against human OVCAR-3 cells xenografted in nude mouse assessed as increase in lifespan of organism at 134 mg/kg, ip administered in Q7D x 3 schedule relative to control; format: functional; settings: route intraperitoneal
[31] = Toxicity in ip dosed nude mouse assessed as maximum tolerated dose; format: organism-based; settings: in vivo
[32] = organism: Rattus norvegicus; test: Displacement of […] from benzodiazepine binding site of rat GABAA receptor at 10 uM radioligand binding assay
Summary of the method: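 Radioligand binding screen run by contract lab under standard protocols; rat GABA_A sites; single-point inhibition at 10 μM, with IC50 determined where inhibition was significant.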

For `O=c1cc(-c2ccccc2F)[nH]c2cc3c(cc12)OCO3`, the GI50 ([1]; HBC4) was 0.347 µM, the CC50 ([1]; HBC4, read-out: pLC50 (converted)) was > 100 µM and the TGI ([1]; HBC4, read-out: pTGI) was > 100 µM. For the same compound, the GI50 ([2]; SF-268) was 0.1 µM, the CC50 ([2]; SF-268, read-out: pLC50 (converted)) was > 100 µM and the TGI ([2]; SF-268, read-out: pTGI) was > 100 µM. For the same compound, the GI50 ([3]; SNB-78) was 0.219 µM, the CC50 ([3]; SNB-78, read-out: pLC50 (converted)) was > 100 µM and the TGI ([3]; SNB-78, read-out: pTGI (converted)) was 12 µM. For the same compound, the GI50 ([4]; KM12) was 0.0676 µM, the CC50 ([4]; KM12, read-out: pLC50 (converted)) was > 100 µM and the TGI ([4]; KM12, read-out: pTGI) was > 100 µM. For the same compound, the GI50 ([5]; HT-29) was 0.309 µM, the CC50 ([5]; HT-29, read-out: pLC50 (converted)) was > 100 µM and the TGI ([5]; HT-29, read-out: pTGI (converted)) was 1.2 µM. The GI50 ([6]; HCT-15) was 0.0501 µM, the CC50 ([6]; HCT-15, read-out: pLC50 (converted)) was > 100 µM and the TGI ([6]; HCT-15, read-out: pTGI) was > 100 µM. The GI50 ([7]; HCT-116) was 0.0646 µM, the CC50 ([7]; HCT-116, read-out: pLC50 (converted)) was > 100 µM and the TGI ([7]; HCT-116, read-out: pTGI) was > 100 µM. For the same compound, the GI50 ([8]; NCI-H226) was 0.355 µM, the CC50 ([8]; NCI-H226, read-out: pLC50 (converted)) was > 100 µM and the TGI ([8]; NCI-H226, read-out: pTGI) was > 100 µM. For the same compound, the GI50 ([9]; NCI-H522) was 0.0603 µM, the CC50 ([9]; NCI-H522, read-out: pLC50 (converted)) was > 100 µM and the TGI ([9]; NCI-H522, read-out: pTGI (converted)) was 0.562 µM. For the same compound, the GI50 ([10]; NCI-H460, read-out: pGI50 (converted)) was > 100 µM, the CC50 ([10]; NCI-H460, read-out: pLC50 (converted)) was > 100 µM and the TGI ([10]; NCI-H460, read-out: pTGI) was > 100 µM. For the same compound, the GI50 ([11]; A549) was 0.692 µM, the CC50 ([11]; A549, read-out: pLC50 (converted)) was > 100 µM and the TGI ([11]; A549, read-out: pTGI) was > 100 µM. The GI50 ([12]; DMS144) was 0.0537 µM, the CC50 ([12]; DMS144, read-out: pLC50 (converted)) was > 100 µM and the TGI ([12]; DMS144, read-out: pTGI (converted)) was 0.676 µM. The GI50 ([13]; OVCAR-3) was 7.08 µM, the CC50 ([13]; OVCAR-3, read-out: pLC50 (converted)) was > 100 µM and the TGI ([13]; OVCAR-3, read-out: pTGI) was > 100 µM. For the same compound, the GI50 ([14]; OVCAR-8) was 0.162 µM, the CC50 ([14]; OVCAR-8, read-out: pLC50 (converted)) was > 100 µM and the TGI ([14]; OVCAR-8, read-out: pTGI (converted)) was 0.794 µM. The GI50 [15] was 0.389 µM, the CC50 ([15]; read-out: pLC50 (converted)) was > 100 µM and the TGI ([15]; read-out: pTGI) was > 100 µM. The GI50 ([16]; MKN-1) was 0.0776 µM, the CC50 ([16]; MKN-1, read-out: pLC50 (converted)) was > 100 µM and the TGI ([16]; MKN-1, read-out: pTGI) was > 100 µM. The GI50 ([17]; MKN-7) was 0.0457 µM, the CC50 ([17]; MKN-7, read-out: pLC50 (converted)) was > 100 µM and the TGI ([17]; MKN-7, read-out: pTGI) was > 100 µM. The GI50 ([18]; MKN-28) was 0.112 µM, the CC50 ([18]; MKN-28, read-out: pLC50 (converted)) was > 100 µM and the TGI ([18]; MKN-28, read-out: pTGI (converted)) was 17.8 µM. For the same compound, the GI50 ([19]; MKN-45) was 0.0575 µM, the CC50 ([19]; MKN-45, read-out: pLC50 (converted)) was > 100 µM and the TGI ([19]; MKN-45, read-out: pTGI) was > 100 µM. The GI50 ([20]; MKN-74) was 0.162 µM, the CC50 ([20]; MKN-74, read-out: pLC50 (converted)) was > 100 µM and the TGI ([20]; MKN-74, read-out: pTGI (converted)) was 0.871 µM. The GI50 ([21]; DU-145) was 0.0501 µM, the CC50 ([21]; DU-145, read-out: pLC50 (converted)) was > 100 µM and the TGI ([21]; DU-145, read-out: pTGI (converted)) was 0.562 µM. For the same compound, the Tmax [22] was 18 min, the inhibition [23] was 27% and the inhibition [24] was 12%. For the same compound, the Activity [25] was “Active”, the Activity [26] was “Active” and the Activity [27] was “Active”. For the same compound, the Activity [28] was “Active”, the Activity [29] was “Active” and the Activity [30] was 133%. The MTD [31] was 200 mg/kg and the inhibition [32] was 83%.
